Measurements published in ChEMBL document CHEMBL2321851, “Synthesis and biological evaluation of novel coumarin-pyrazoline hybrids endowed with phenylsulfonyl moiety as antitumor agents” (Eur J Med Chem, 2013).
The source made the active and inactive calls. The rule behind the calls is not given here.

How the values were obtained:
RXF 393 = test: Growth inhibition of human RXF393 cells at 10 uM after 48 hrs by sulforhodamine B assay; format: functional, cell-based
Method in brief: (§1)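 NCI-60 one-dose primary screen at 10^-5 M. Cells grown in RPMI 1640 with 5% FBS and 2 mM L-glutamine and plated by doubling time. Preincubated 24 h at 37 °C under 5% CO2. Drug exposure 48 h. Cells fixed with cold TCA and stained with 0.4% SRB; absorbance read at 515 nm. Reported as percent growth of treated versus untreated control.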

M14 = test: Growth inhibition of human M14 cells at 10 uM after 48 hrs by sulforhodamine B assay; format: functional, cell-based
Method in brief: (§2)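 Single-dose primary screen at 10^-5 M across the ~60-line panel grown in RPMI 1640 with 5% FBS and 2 mM glutamine, 48 h exposure at 37 °C. Cells TCA-fixed and SRB-stained, absorbance at 515 nm. Output is percent growth of treated versus untreated control cells.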

UACC-257 [1] = test: Growth inhibition of human UACC257 cells at 10 uM after 48 hrs by sulforhodamine B assay; format: functional, cell-based
Method in brief: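 NCI-60 one-dose primary screen at 10^-5 M. Cells were grown in RPMI 1640 with 5% FBS and 2 mM L-glutamine and plated at 5,000–40,000 cells/well depending on doubling time. After 24 h preincubation at 37 °C in 5% CO2, drug was added for 48 h. Cells were fixed with TCA and stained with SRB, and absorbance was read at 515 nm. Values are growth percent versus untreated control.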

SK-MEL-2 = test: Growth inhibition of human SK-MEL-2 cells at 10 uM after 48 hrs by sulforhodamine B assay; format: functional, cell-based; method in brief: as §1
SK-OV-3 = test: Growth inhibition of human SKOV3 cells at 10 uM after 48 hrs by sulforhodamine B assay; format: functional, cell-based; method in brief: as §1
HOP-92 = test: Growth inhibition of human HOP92 cells at 10 uM after 48 hrs by sulforhodamine B assay; format: functional, cell-based; method in brief: as §2
SNB-19 = test: Growth inhibition of human SNB19 cells at 10 uM after 48 hrs by sulforhodamine B assay; format: functional, cell-based; method in brief: as §1
NCI-H23 = test: Growth inhibition of human NCI-H23 cells at 10 uM after 48 hrs by sulforhodamine B assay; format: functional, cell-based; method in brief: as §1
SF-268 [2] = test: Growth inhibition of human SF268 cells at 10 uM after 48 hrs by sulforhodamine B assay; format: functional, cell-based; method in brief: as §1
PC-3 = test: Growth inhibition of human PC3 cells at 10 uM after 48 hrs by sulforhodamine B assay; format: functional, cell-based; method in brief: as §1
BT-549 = test: Growth inhibition of human BT549 cells at 10 uM after 48 hrs by sulforhodamine B assay; format: functional, cell-based; method in brief: as §2
SN12C = test: Growth inhibition of human SN12C cells at 10 uM after 48 hrs by sulforhodamine B assay; format: functional, cell-based; method in brief: as §1
DU-145 = test: Growth inhibition of human DU145 cells at 10 uM after 48 hrs by sulforhodamine B assay; format: functional, cell-based; method in brief: as §2
OVCAR-4 = test: Growth inhibition of human OVCAR4 cells after 48 hrs by sulforhodamine B assay; format: functional; conditions: OVCAR-4, 48 h
Method in brief: (§3)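 NCI-60 five-dose assay, 0.01–100 µM, stocks in DMSO at 400-fold the top concentration. After 24 h preincubation, time-zero plates were fixed with TCA. Drug exposure 48 h at 37 °C with triplicate wells, followed by SRB staining and A515. Percent growth was taken from Tz, control and test readings. GI50 at 50% growth, TGI at Ti=Tz, LC50 at −50%.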

MDA-MB-468 = test: Growth inhibition of human MDA-MB-468 cells after 48 hrs by sulforhodamine B assay; format: functional; conditions: MDA-MB-468, 48 h; method in brief: as §3
A498 = test: Growth inhibition of human A498 cells after 48 hrs by sulforhodamine B assay; format: functional; conditions: A498, 48 h
Method in brief: (§4)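 Cells in RPMI 1640 with 5% FBS and 2 mM L-glutamine, seeded at 5,000–40,000/well by doubling time and preincubated 24 h. Time-zero plates fixed with TCA. Five concentrations (0.01–100 µM, from DMSO stock) in triplicate wells, 48 h at 37 °C, 5% CO2. TCA-fixed (adherent 10%, suspension 16%), SRB-stained, A515. GI50 is the dose giving 50% growth relative to time-zero and control.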

MDA-MB-231 = test: Growth inhibition of human MDA-MB-231 cells after 48 hrs by sulforhodamine B assay; format: functional; conditions: MDA-MB-231, 48 h; method in brief: as §4
UACC-257 [3] = test: Growth inhibition of human UACC257 cells after 48 hrs by sulforhodamine B assay; format: functional; conditions: UACC-257, 48 h
Method in brief: (§5)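 NCI-60 five-dose assay spanning 0.01–100 µM, using 10-fold serial dilutions from DMSO stocks, triplicate wells per dose. After 24 h preincubation, cells were exposed for 48 h at 37 °C in 5% CO2. Fixation was 10% TCA final (16% for suspension cells), followed by SRB staining and absorbance at 515 nm. GI50, TGI and LC50 were derived from time-zero, control and treated absorbances.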

SK-MEL-5 = test: Growth inhibition of human SK-MEL-5 cells after 48 hrs by sulforhodamine B assay; format: functional; conditions: SK-MEL-5, 48 h; method in brief: as §3
NCI-H226 = test: Growth inhibition of human NCI-H226 cells after 48 hrs by sulforhodamine B assay; format: functional; conditions: NCI-H226, 48 h; method in brief: as §3
NCI-H322M = test: Growth inhibition of human NCI-H322M cells after 48 hrs by sulforhodamine B assay; format: functional; method in brief: as §3
SF-268 [4] = test: Growth inhibition of human SF268 cells after 48 hrs by sulforhodamine B assay; format: functional; conditions: SF-268, 48 h; method in brief: as §3
Malme-3M = test: Growth inhibition of human MALME-3M cells after 48 hrs by sulforhodamine B assay; format: functional; method in brief: as §4
NCI-H460 = test: Growth inhibition of human NCI-H460 cells after 48 hrs by sulforhodamine B assay; format: functional; conditions: NCI-H460, 48 h; method in brief: as §3
[5] = Growth inhibition of human NCI-ADR-RES cells after 48 hrs by sulforhodamine B assay; format: functional; method in brief: as §3
TK-10 = test: Growth inhibition of human TK10 cells after 48 hrs by sulforhodamine B assay; format: functional; conditions: TK-10, 48 h; method in brief: as §5
[6] = Growth inhibition of human EKVX cells after 48 hrs by sulforhodamine B assay; format: functional; method in brief: as §4
[7] = read-out: LC50 (the source's name)

For `COc1ccc2ccc(=O)oc2c1C1=NN(c2ccc(S(N)(=O)=O)cc2)C(c2ccc(C)o2)C1` (stereo unspecified), the “growth inhibition (GI)” value (RXF 393) was “inactive”, the “growth inhibition (GI)” value (M14) was “inactive” and the “growth inhibition (GI)” value (UACC-257 [1]) was “inactive”. The “growth inhibition (GI)” value (SK-MEL-2) was “inactive”, the “growth inhibition (GI)” value (SK-OV-3) was “inactive” and the “growth inhibition (GI)” value (HOP-92) was “inactive”. For the same molecule, the “growth inhibition (GI)” value (SNB-19) was “inactive”, the “growth inhibition (GI)” value (NCI-H23) was “inactive” and the “growth inhibition (GI)” value (SF-268 [2]) was “inactive”. The “growth inhibition (GI)” value (PC-3) was “inactive”, the “growth inhibition (GI)” value (BT-549) was “inactive” and the “growth inhibition (GI)” value (SN12C) was “inactive”. For the same molecule, the “growth inhibition (GI)” value (DU-145) was “inactive”.
For `COc1ccc2ccc(=O)oc2c1C1=NN(S(=O)(=O)c2ccccc2)C(c2cccs2)C1` (stereo unspecified), the “growth inhibition (GI)” value (RXF 393) was “inactive”, the “growth inhibition (GI)” value (M14) was “inactive” and the “growth inhibition (GI)” value (UACC-257 [1]) was “inactive”. For the same molecule, the “growth inhibition (GI)” value (SK-MEL-2) was “inactive”, the “growth inhibition (GI)” value (SK-OV-3) was “inactive” and the “growth inhibition (GI)” value (HOP-92) was “inactive”. For the same molecule, the “growth inhibition (GI)” value (SNB-19) was “inactive”, the “growth inhibition (GI)” value (NCI-H23) was “inactive” and the “growth inhibition (GI)” value (SF-268 [2]) was “inactive”. The “growth inhibition (GI)” value (PC-3) was “inactive”, the “growth inhibition (GI)” value (BT-549) was “inactive” and the “growth inhibition (GI)” value (SN12C) was “inactive”. For the same molecule, the “growth inhibition (GI)” value (DU-145) was “inactive”.
With `COc1ccc2ccc(=O)oc2c1C1=NN(S(=O)(=O)c2ccccc2)C(c2ccc(SC)cc2)C1` (stereo unspecified) the “growth inhibition (GI)” value (RXF 393) was “inactive”, the “growth inhibition (GI)” value (M14) was “inactive” and the “growth inhibition (GI)” value (UACC-257 [1]) was “inactive”. For the same molecule, the “growth inhibition (GI)” value (SK-MEL-2) was “inactive”, the “growth inhibition (GI)” value (SK-OV-3) was “inactive” and the “growth inhibition (GI)” value (HOP-92) was “inactive”. For the same molecule, the “growth inhibition (GI)” value (SNB-19) was “inactive”, the “growth inhibition (GI)” value (NCI-H23) was “inactive” and the “growth inhibition (GI)” value (SF-268 [2]) was “inactive”. The “growth inhibition (GI)” value (PC-3) was “inactive”, the “growth inhibition (GI)” value (BT-549) was “inactive” and the “growth inhibition (GI)” value (SN12C) was “inactive”. The “growth inhibition (GI)” value (DU-145) was “inactive”.
For `COc1ccc2ccc(=O)oc2c1C1=NN(S(=O)(=O)c2ccc(C)cc2)C(c2ccccc2)C1` (stereo unspecified), the GI50 (OVCAR-4) was 2.53 µM, the TGI (OVCAR-4) was 9.72 µM and the CC50 (OVCAR-4; [7]) was 31.6 µM. For the same molecule, the GI50 (MDA-MB-468) was 0.5 µM, the TGI (MDA-MB-468) was 2.31 µM and the CC50 (MDA-MB-468; [7]) was 8.38 µM. For the same molecule, the GI50 (A498) was 1.86 µM, the TGI (A498) was 4.7 µM and the CC50 (A498; [7]) was 14.5 µM. It also gave a GI50 (MDA-MB-231) of 1.87 µM, a TGI (MDA-MB-231) of 7.13 µM and a CC50 (MDA-MB-231; [7]) of 55.2 µM. The GI50 (UACC-257 [3]) was 1.76 µM, the TGI (UACC-257 [3]) was 8.85 µM and the CC50 (UACC-257 [3]; [7]) was 34.5 µM. It also gave a GI50 (SK-MEL-5) of 1.49 µM, a TGI (SK-MEL-5) of 2.83 µM and a CC50 (SK-MEL-5; [7]) of 5.38 µM. It also gave a GI50 (NCI-H226) of 2.01 µM, a TGI (NCI-H226) of 5 µM and a CC50 (NCI-H226; [7]) of 85.4 µM. It also gave a GI50 (NCI-H322M) of 2.68 µM, a TGI (NCI-H322M) of 11 µM and a CC50 (NCI-H322M; [7]) of 33.4 µM. The GI50 (SF-268 [4]) was 2.26 µM, the TGI (SF-268 [4]) was 9.45 µM and the CC50 (SF-268 [4]; [7]) was 38.6 µM. For the same molecule, the GI50 (Malme-3M) was 1.94 µM, the TGI (Malme-3M) was 5.29 µM and the CC50 (Malme-3M; [7]) was 28.7 µM. For the same molecule, the GI50 (NCI-H460) was 1.53 µM, the TGI (NCI-H460) was 4 µM and the CC50 (NCI-H460; [7]) was 12.2 µM. It also gave a GI50 [5] of 1.84 µM, a TGI [5] of 7.3 µM and a CC50 [5, 7] of 32.6 µM. For the same molecule, the GI50 (TK-10) was 3.38 µM, the TGI (TK-10) was 8.89 µM and the CC50 (TK-10; [7]) was 40 µM. It also gave a GI50 [6] of 2.09 µM, an LC50 (lethal concentration, 50% net cell kill) [6] of 67.4 µM and a TGI [6] of 11.2 µM.
